Test results from ChEMBL document CHEMBL1799936, “Azaphilones from the endophyte Chaetomium globosum” (2011).
≈ marks a conversion by molar mass, not a printed value. Calls of active or inactive are those of the source. The calls are words filed in the database; no cut-off is given here.

Key:
[1] = system: Enterococcus faecalis; assay: Antibiotic activity against cytolysin-positive Enterococcus faecalis MMH594 infected in intestine of Caenorhabditis elegans glp-4(bn2ts);sek-1(km4) mutant infection model assessed as nematode survival at 50 to 100 ug/mL after 168 hrs by liquid infection assay; type: functional, organism-based
Method in brief: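 C. elegans glp-4(bn2ts);sek-1(km4) synchronized L4 to young adult worms, fed E. coli OP50, infected on E. faecalis MMH594 lawn, then moved to liquid medium (19% BHI, 80% M9, 80 μg mL-1 kanamycin, 1% DMSO) with compound at 100 and 50 μg mL-1 final. Survival scored at 3, 48, 120, 168 h. Ampicillin positive control.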

[2] = system: Globisporangium ultimum; assay: Antimicrobial activity against Pythium ultimum mycelia assessed as growth inhibition; type: functional
[3] = system: Pyricularia grisea; assay: Antimicrobial activity against Magnaporthe grisea mycelia assessed as growth inhibition; type: functional

CC[C@H](C)/C=C/C1=CC2=C(Cl)C(=O)[C@@]3(C)OC(=O)C4=C(C(C)C(C)O)OC(O1)C2(O)C43O (stereo partly specified)
Activity [1]: inactive

CC[C@H](C)/C=C/C1=CC2=C(Cl)C(=O)[C@@]3(C)OC(=O)C(C(=O)[C@H](C)CC)=C3C2=CO1
Activity [1]: inactive

CC[C@H](C)/C=C/C1=CC2=C(Cl)C(=O)[C@@]3(C)OC(=O)C(C(=O)[C@@H](C)[C@@H](C)O)=C3C2=CO1 [CHAETOVIRIDIN A]
Activity [1]: inactive | MIC [2]: 33.3 µg/mL (≈ 76.9 µM) | MIC [3]: 1.23 µg/mL (≈ 2.84 µM)

CC[C@H](C)/C=C/C1=CC2=C(Cl)C(=O)[C@@]3(C)OC(=O)C(C(=O)[C@@H](C)[C@H](C)O)=C3C2=CO1
Activity [1]: inactive

C/C=C(\C)C(=O)C1=C2C3=COC(/C=C/[C@@H](C)CC)=CC3=C(Cl)C(=O)[C@@]2(C)OC1=O
Activity [1]: inactive

CC[C@H](C)/C=C/C1=CC2=C(Cl)C(=O)[C@@]3(C)OC(O)(C(C)C(C)O)[C@@H](C(=O)O)[C@H]3C2=CO1 (stereo partly specified) [CHAETOVIRIDIN B]
Activity [1]: inactive | MIC [2]: 33.3 µg/mL (≈ 73.5 µM) | MIC [3]: 1.23 µg/mL (≈ 2.72 µM)

CC(O)C(C)C1(O)O[C@]2(C)C(=O)C(Cl)=C3C=C(/C=C/[C@@H](C)[C@@H](C)O)OC=C3[C@@H]2[C@@H]1C(=O)O (stereo partly specified)
Activity [1]: inactive

CC[C@H](C)/C=C/C1=CC2=C(Cl)C(=O)[C@@]3(C)OC(=O)C(C(=O)[C@H](C)[C@@H](C)O)=C3C2=CO1
Activity [1]: inactive

CC[C@H](C)/C=C/C1=CC2=C(Cl)C(=O)[C@@]3(C)OC(=O)[C@@H](C(=O)[C@@H](C)[C@H](C)O)[C@H]3C2=CO1
Activity [1]: inactive

CC[C@H](C)/C=C/C1=CC2=CC(=O)[C@@]3(C)OC(=O)C(C(=O)[C@@H](C)[C@@H](C)O)=C3C2=CO1
Activity [1]: inactive

C[C@H](O)[C@H](C)C(=O)[C@@H]1C(=O)O[C@]2(C)C(=O)C(Cl)=C3C=C(/C=C/[C@@H](C)[C@@H](C)O)OC=C3[C@H]12
Activity [1]: inactive

C/C=C(\C)C(=O)[C@@H]1C(=O)O[C@]2(C)C(=O)C(Cl)=C3C=C(/C=C/[C@@H](C)CC)OC=C3[C@H]12
Activity [1]: inactive
